As a reminder, the Ki is the dissociation constant of the complex between target and ligand, obtained from inhibition or displacement. For orientation: IC50 means the concentration that inhibits the measured activity by half.

The text below walks through data of PMC3654042 (Environmental toxicology, 2012).

The target of experiment [1] is T1, purified porcine liver PMPMEase (Sus scrofa, UniProt Q29550).
T1 sequence (Q29550 19-566): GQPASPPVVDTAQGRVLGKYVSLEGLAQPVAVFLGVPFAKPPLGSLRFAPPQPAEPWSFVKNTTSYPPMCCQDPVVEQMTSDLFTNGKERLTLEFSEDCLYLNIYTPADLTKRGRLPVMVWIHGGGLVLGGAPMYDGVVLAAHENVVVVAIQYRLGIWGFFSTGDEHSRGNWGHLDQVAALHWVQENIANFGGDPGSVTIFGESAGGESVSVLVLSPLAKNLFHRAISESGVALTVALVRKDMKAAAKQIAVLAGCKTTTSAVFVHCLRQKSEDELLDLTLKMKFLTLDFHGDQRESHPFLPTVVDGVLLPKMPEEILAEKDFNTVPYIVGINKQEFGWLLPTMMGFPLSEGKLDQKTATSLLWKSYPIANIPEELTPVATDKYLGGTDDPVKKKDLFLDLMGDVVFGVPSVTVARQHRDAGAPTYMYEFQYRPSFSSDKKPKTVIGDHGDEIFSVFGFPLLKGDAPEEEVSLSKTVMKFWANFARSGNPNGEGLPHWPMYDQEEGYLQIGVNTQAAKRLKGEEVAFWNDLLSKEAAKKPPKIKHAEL
Nature of the experiment: Inhibition of purified porcine liver PMPMEase. It counts as biochemical. The settings on record: for inhibition of PMPMEase / residual enzyme activity (suppressed to): fragrance 1 mM, PMPMEase 5 µg, 1 mM RD-PNB, 1 h; for residual enzyme activity (suppressed to): % of uninhibited control. A digest of the protocol:
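Single-concentration screen: test compound 1 mM in DMSO was incubated with 5 µg purified pig liver PMPMEase and 1 mM RD-PNB substrate for 1 h in 100 mM Tris–HCl, pH 7.4, at 37°C. Stopped with methanol, chilled on ice, and centrifuged at 5000 × g for 5 min. Residual activity was measured by reversed-phase HPLC of the supernatant, as % of uninhibited control, N = 3.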

Experiment [2] deals with human lung cancer A549 cells. The experiment can be described thus: Apoptosis assay. It counts as cell-based. The settings on record: 0–10 µM, serum-free medium. A digest of the protocol:
(§1)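 Treatment at 0–10 µM in serum-free medium at 37°C in 5% CO2/95% humidified air, one addition per well. Exposure is 24 h per methods and 48 h per figure legend. A549 were seeded at 2 × 10^5 per well and SH-SY5Y at 3 × 10^5 per well in 24-well plates. Stained in the dark with EB/AO 10 µg/mL for 15 min and viewed at 400× with 480/30 nm excitation. Green nuclei were scored live, condensed or fragmented orange chromatin apoptotic, and normal orange nuclei necrotic.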

In experiment [3] the test system is human neuroblastoma SH-SY5Y cells. The experiment can be described thus: Cell viability. The settings on record: for cell degeneration: SH-SY5Y cells, 1–200 µM, 48 h. It is filed as cell-based. In short, it runs like this:
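SH-SY5Y neuroblastoma cells grown in DMEM/F12 with 10% heat-inactivated FBS and penicillin/streptomycin at 37°C, 5% CO2, trypsinized at 80–90% confluence, and plated in 96-well plates. Exposed in serum-free DMEM/F12 to test compound (1–200 µM, acetone vehicle, 1% final), re-dosed identically at 24 h, for 48 h. Resazurin (0.05%) added for 2 h in the dark at room temperature. Fluorescence read at ex 560/em 590 nm as % of untreated control, mean ± SEM, N = 4.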

Experiment [4] shares this test system. Nature of the experiment: Apoptosis assay. It counts as cell-based. The following applies: 0–10 µM, serum-free medium. In short, it runs like this:
as §1

For experiment [5], the system named is human lung cancer A549 cells. The experiment can be described thus: Cell viability. It counts as cell-based. The following applies: for cell degeneration: A549 cells, 1–200 µM, 48 h. A digest of the protocol:
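A549 cells grown in DMEM/F12 with 10% heat-inactivated FBS and penicillin/streptomycin at 37°C, 5% CO2, trypsinized at 80–90% confluence, and seeded in 96-well plates. Treated with test compound (1–200 µM, acetone vehicle, 1% final) in serum-free RPMI 1640/F12, with the same dose re-added at 24 h, for 48 h. Resazurin (0.05%) added for 2 h in the dark at room temperature. Fluorescence read at ex 560/em 590 nm and expressed as % of untreated control, mean ± SEM, N = 4.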

Setting [6] is: purified porcine liver PMPMEase, RD-PNB substrate.

“Also recorded” adds a separate entry of the source. Read-outs that look alike come from different tables or passages of the source.

As to `CCCCC=O` [Pentanal, pentanal], in experiment [1], the inhibitory constant (Ki) was found to be 173 µM, the “inhibition of PMPMEase” value came to 60% and the “residual enzyme activity (suppressed to)” value is listed as “less than 25%”. The IC50 in experiment [1] (IC50, purified porcine liver PMPMEase, value as worded in text) is over 1000 µM.
Consider `CCCCCCCCC1CCC(=O)O1` (stereo not drawn) [Dodecalactone, γ-dodecalactone], for which the “residual enzyme activity (suppressed to)” value in experiment [1] was “less than 25%”. The molecule also registered a Ki in experiment [1] (setting [6]) of 12 µM.
The like results for `O=C1CCCCCCCCCCCCCCO1` [ω-Pentadecalactone, ω-pentadecalactone] were, in that order, “less than 25%” and 46 µM.
For the molecule `CC1COCc2cc3c(cc21)C(C)(C)C(C)C3(C)C` (stereo not drawn) [Galaxolide], the “apoptosis (AO/EB staining, words)” value in experiment [2] and in experiment [4] was “induced apoptosis” throughout. This molecule had a Ki in experiment [1] of 11 µM. Moreover, the “residual enzyme activity (suppressed to)” value in experiment [1] is “less than 25%”. Further, the EC50 in experiment [3] (Homo sapiens, SH-SY5Y, read-out: EC50 cell degeneration) amounted to 26 µM; in experiment [5] (Homo sapiens, A549, read-out: EC50 cell degeneration), 58 µM. Besides, the “cell degeneration” value in experiment [3] and in experiment [5] was “significant degeneration” in each case.
On to `CC(=O)c1cc2c(cc1C)C(C)(C)C(C)CC2(C)C` (stereo not drawn) [Tonalide], for which the “apoptosis (AO/EB staining, words)” value in experiment [2] and in experiment [4] was “apoptosis was observed in a concentration-dependent manner; also recorded: induced apoptosis” each time. In addition, the “residual enzyme activity (suppressed to)” value in experiment [1] is given as “less than 25%”. For the same molecule, in experiment [1] (setting [6]), the Ki came to 14 µM. For the same molecule, the “cell degeneration” value in experiment [3] and in experiment [5] was “significant degeneration” throughout. Besides, the EC50 in experiment [5] (read-out: EC50 cell degeneration, lung cancer A549 cells, resazurin reduction) came to 14 µM.
Turning to `CCCCC1CCCCC(=O)O1` (stereo not drawn) [ε-decalactone], in experiment [1], the “inhibition of PMPMEase” value is listed as 30% and the “residual enzyme activity (suppressed to)” value is “less than 25%”.
Take `CC1=C(C=O)C(C)(C)CCC1` [β-Cyclocitral, β-cyclocitral]: in experiment [1], the “residual enzyme activity (suppressed to)” value was “less than 25%”. In addition, the inhibitory constant (Ki) in experiment [1] (setting [6]) worked out at 4 µM.
